The subject of data set [1] is Rattus norvegicus. Nature of the data set: Antiinflammatory activity in albino rat assessed as inhibition of carrageenan-induced paw edema at 0.029 mmol/kg, po after 2 hrs relative to control. It counts as functional. In outline:
(§1)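 Adult albino rats of either sex, 120–150 g, six per group. Compounds at 0.029 mmol/kg suspended in saline with a few drops of Tween 80 and given by oral stomach tube. After 1 h, 0.1 ml of freshly prepared 1% carrageenan in saline injected subplantar into the right hind paw. Paw thickness measured at 1–4 h; % edema inhibition versus control; mean ± SEM; ANOVA.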

The subject of data set [2] is Rattus norvegicus. Nature of the data set: Antiinflammatory activity in albino rat assessed as inhibition of carrageenan-induced paw edema at 0.029 mmol/kg, po after 3 hrs relative to control. It counts as functional. In outline:
as §1
Background: In the carrageenan paw model, swelling and tenderness develop within hours.

The test system of data set [3] is Rattus norvegicus. Nature of the data set: Antiinflammatory activity in albino rat assessed as inhibition of carrageenan-induced paw edema at 0.029 mmol/kg, po after 4 hrs relative to control. The class given is functional. In outline:
as §1

Data set [4] deals with Rattus norvegicus. Nature of the data set: Antiinflammatory activity in albino rat assessed as inhibition of carrageenan-induced paw edema at 0.029 mmol/kg, po after 4 hrs relative to indomethacin. The class given is functional. In outline:
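Rat carrageenan paw edema: oral 0.029 mmol/kg in saline/Tween 80, 1 h before subplantar 0.1 ml 1% carrageenan into the right hind paw; six rats per group. Potency is % inhibition of the test compound divided by % inhibition of indomethacin at 4 h.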

The test system of data set [5] is Rattus norvegicus. Nature of the data set: Gastrointestinal toxicity in albino rat assessed as ulcerogenic index at 0.029 mmol/kg, po after 5 hrs. The class given is organism-based. Particulars: in vivo. In outline: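 Adult albino rats of either sex (120–150 g), 6 per group, got the test compounds orally by stomach tube as a suspension in saline with a few drops of tween 80. They were the same rats used in the carrageenan paw-edema test. Stomachs were then opened along the great curvature and examined for lesions or bleeding. Ulceration was recorded as the number of rats with ulcers out of 6.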

Data set [6] concerns Mus musculus. Nature of the data set: Analgesic activity in albino mouse assessed as decrease in acetic acid-induced writhing at 8.45 mg/kg, po administered 1 hr prior to acetic acid challenge relative to control. The class given is functional. In outline: (§2)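 Albino mice of either sex, 18–22 g, six per group. Test agents suspended in saline with a few drops of Tween 80 and given by oral stomach tube; controls handled identically without drug. After 1 h, 0.3 ml of 1% acetic acid ip. Writhing contractions counted for 30 min, starting 5 min after injection. % protection versus control mean; mean ± SEM; one-way ANOVA with post hoc test.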
In general terms: Writhing tests count abdominal constrictions after an irritant is injected.

The subject of data set [7] is Rattus norvegicus. Nature of the data set: Antiinflammatory activity in albino rat assessed as inhibition of carrageenan-induced paw edema at 0.029 mmol/kg, po after 1 hr relative to control. It counts as functional. In outline: as §1
The subject of data set [8] is Mus musculus. Nature of the data set: Analgesic activity in albino mouse assessed as decrease in acetic acid-induced writhing at 10.45 mg/kg, po administered 1 hr prior to acetic acid challenge relative to control. It counts as functional. In outline:
as §2

The subject of data set [9] is Mus musculus. Nature of the data set: Analgesic activity in albino mouse assessed as decrease in acetic acid-induced writhing at 7.63 mg/kg, po administered 1 hr prior to acetic acid challenge relative to control. The class given is functional. In outline:
as §2

For data set [10], the system named is Mus musculus. Nature of the data set: Analgesic activity in albino mouse assessed as decrease in acetic acid-induced writhing at 11.32 mg/kg, po administered 1 hr prior to acetic acid challenge relative to control. It counts as functional. In outline: as §2
The test system of data set [11] is Rattus norvegicus. Nature of the data set: Antiinflammatory activity in albino rat assessed as inhibition of carrageenan-induced paw edema at 10 mg/kg, po. It counts as functional. In outline: (§3)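 Rat carrageenan paw edema with oral dosing at 10, 15, 20 and 25 mg/kg, suspended in saline with Tween 80, 1 h before subplantar 0.1 ml 1% carrageenan into the right hind paw. % edema inhibition versus control at each dose; IC50 (mg/kg) derived from these four doses.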

Data set [12] concerns Rattus norvegicus. Nature of the data set: Antiinflammatory activity in albino rat assessed as inhibition of carrageenan-induced paw edema at 15 mg/kg, po. It counts as functional. In outline:
as §3

Data set [13] relates to Rattus norvegicus. Nature of the data set: Antiinflammatory activity in albino rat assessed as inhibition of carrageenan-induced paw edema at 20 mg/kg, po. It counts as functional. In outline:
as §3

The subject of data set [14] is Rattus norvegicus. Nature of the data set: Antiinflammatory activity in albino rat assessed as inhibition of carrageenan-induced paw edema at 25 mg/kg, po. It counts as functional. In outline:
as §3

The subject of data set [15] is Rattus norvegicus. Nature of the data set: Antiinflammatory activity in po dosed albino rat assessed as inhibition of carrageenan-induced paw edema. The class given is functional, organism-based. In outline: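 Adult albino rats of either sex, 120–150 g, groups of 6. Compound suspended in saline with a few drops of tween 80, given by oral stomach tube 1 h before subplantar injection of freshly prepared 1% carrageenan (0.1 ml) in saline into right hind paw. Paw thickness read at 1–4 h; % edema inhibition versus carrageenan control; mean ± SEM, one-way ANOVA with post hoc test.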

Data set [16] deals with Mus musculus. Nature of the data set: Analgesic activity in albino mouse assessed as decrease in acetic acid-induced writhing at 11.52 mg/kg, po administered 1 hr prior to acetic acid challenge relative to control. The class given is functional. In outline: as §2
In data set [17] the test system is Mus musculus. Nature of the data set: Analgesic activity in albino mouse assessed as decrease in acetic acid-induced writhing at 12.04 mg/kg, po administered 1 hr prior to acetic acid challenge relative to control. It counts as functional. In outline: as §2

As for `CCCn1cnc2c(c1=N)C1CCCN1C(=S)N2CC` (stereo not given), the inhibition in vivo at 29 µmol/kg in data set [1] came to 15.7%; in data set [2] it was 9.37%; in data set [3], 6.82%; in [7] it was 13.5%. The relative potency at 29 µmol/kg in data set [4] worked out at 0.24. The UI entry in [5] is recorded as “Non-toxic”. In addition, the inhibition in vivo at 8.45 mg/kg in data set [6] turned out to be 77.2%.

With `O=C1NC(c2ccccc2)NC2=C1C1CCCN1C(=O)N2c1ccccc1` (stereo not given), the inhibition in vivo at 29 µmol/kg is 12.4% in data set [1], 11.5% in data set [2], 10.6% in data set [3] and 4.47% in [7]. The relative potency at 29 µmol/kg in [4] is 0.38. In addition, the inhibition in vivo at 10.45 mg/kg in data set [8] was found to be 77.7%.

With `CCN1C(=S)N2CCCC2c2c1ncn(C)c2=N` (stereo not given), the inhibition in vivo at 29 µmol/kg in data set [1] amounted to 14.1%; in data set [2] it was 11.5%; in [3], 9.93%; in data set [7] it was 11.2%. Besides, the relative potency at 29 µmol/kg in data set [4] was 0.36. Moreover, the UI result in data set [5] was “Non-toxic”. The inhibition in vivo at 7.63 mg/kg in [9] is 97.6%.

Take `COc1ccc(C2NC(=O)C3=C(N2)N(c2ccccc2)C(=O)N2CCCC32)cc1` (stereo not given): the inhibition in vivo at 29 µmol/kg in data set [1] was 6.64%; in data set [2], 13.7%; in data set [3], 18.6%; in data set [7] it was 6.72%. Also, the relative potency at 29 µmol/kg in [4] was determined as 0.68. Besides, in data set [10], the inhibition in vivo at 11.32 mg/kg was 84.4%.

In the case of `O=C1CN=C2C3=C(N=C(c4ccccc4)N12)N(c1ccccc1)C(=O)N1CCCC31` (stereo not given), the inhibition in vivo at 29 µmol/kg was found to be 22.3% in [1], 27.4% in data set [2], 29.2% in data set [3] and 14.6% in [7]. Also, in [4], the relative potency at 29 µmol/kg was 1.06. The inhibition in vivo at 10 mg/kg in data set [11] amounted to 17%. The inhibition in vivo at 15 mg/kg in [12] came to 40%. Also, the inhibition in vivo at 20 mg/kg in data set [13] was determined as 61.3%. For the same molecule, the inhibition in vivo at 25 mg/kg in data set [14] is 68.4%. Moreover, in data set [15], the IC50 stood at 17.62 mg/kg. Further, in data set [5], the UI entry is listed as “Non-toxic”. Besides, the inhibition in vivo at 11.52 mg/kg in data set [16] amounted to 78.5%.

`O=C1N(c2ccccc2)c2nc(-c3ccccc3)nc(N3CCCC3)c2C2CCCN12` (stereo not given): the inhibition in vivo at 29 µmol/kg is 26.5% in data set [1], 25.2% in data set [2], 15.5% in [3] and 7.82% in data set [7]. Besides, the relative potency at 29 µmol/kg in data set [4] was 0.56. For the same molecule, in data set [5], the UI result is “Non-toxic”. Besides, the inhibition in vivo at 12.04 mg/kg in [17] is 95%.

For orientation: inhibition in vivo means the percentage by which the read-out fell short of the control.

The record behind these values is ChEMBL document CHEMBL1155292, “Synthesis, analgesic and anti-inflammatory activities evaluation of some bi-, tri- and tetracyclic condensed pyrimidines” (Eur J Med Chem, 2009).
